From ChEMBL document CHEMBL3580559, “Antimalarial 5,6-Dihydro-α-pyrones from Cryptocarya rigidifolia: Related Bicyclic Tetrahydro-α-Pyrones Are Artifacts1” (J Nat Prod, 2015)
pIC50: −log10 of the molar value.

Assays:
Plasmodium falciparum = experiment: Antimalarial activity against chloroquine/mefloquine-resistant Plasmodium falciparum Dd2 incubated for 72 hrs by SYBR green I-based fluorescence assay; type: functional, organism-based; settings: Dd2, 72 h
Method in brief: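 Parasite growth of P. falciparum Dd2 (chloroquine/mefloquine-resistant) measured after 72 h compound treatment with the SYBR green I-based fluorescence assay; artemisinin run as positive control; IC50 values reported.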

A2780 = experiment: Antiproliferative activity against human A2780 cells assessed as inhibition of cell growth incubated for 2 days by alamar blue assay; type: cell-based; settings: A2780, 48 h

SMILES | pIC50 (Plasmodium falciparum) | pIC50 (A2780)
CCCCCCCCCCCCC[C@@H](O)C[C@H]1CC=CC(=O)O1 | 5.04 | < 5.00
CCCCCCCCCCCCCCC[C@@H](O)C[C@H](O)C[C@H]1CC=CC(=O)O1 | 5.24 | < 5.00
CCCCCC/C=C\CCCCCCC[C@@H](O)C[C@H]1CC=CC(=O)O1 | 5.26 | 5.07
CCCCCCCC/C=C\CCCCCCC[C@H](O)C[C@H]1CC=CC(=O)O1 | 5.13 | < 5.00
CCCCCCCC(O)CCCCCCC/C=C/[C@H](O)C[C@H]1CC=CC(=O)O1 (stereo partly drawn) | 5.05 | < 5.00
CCCCCCCC/C=C\CCCCCC(O)CC1C[C@H]2C[C@H](CC(=O)O2)O1 (stereo partly drawn) | 5.40 | < 5.00
CCCCCCCCCCC/C=C\CCCCCCCC1C[C@H]2C[C@H](CC(=O)O2)O1 (stereo partly drawn) | 5.22 | < 5.00
CCCCCCCCCCCCC(O)CC1C[C@H]2C[C@H](CC(=O)O2)O1 (stereo partly drawn) | < 5.00 | < 5.00
CCCCCCCCCCCCCCC[C@@H](O)C[C@H]1C[C@H]2C[C@H](CC(=O)O2)O1 | < 5.00 | < 5.00
CCCCCC/C=C\CCCCCCC[C@@H]1C[C@H]2C[C@H](CC(=O)O2)O1 | < 5.00 | < 5.00
CCCCCCCC(O)CCCCCCC/C=C/[C@H]1C[C@H]2C[C@H](CC(=O)O2)O1 (stereo partly drawn) | < 5.00 | < 5.00
C[C@@H]1CC[C@H]2[C@@H](C)C(=O)O[C@@H]3O[C@@]4(C)CC[C@@H]1[C@]32OO4 [ARTEMISININ] | 8.15 | 
